A value given as a limit tells only on which side of the number the result lay.

Assay type in all cases: functional
The subject of one assay is IGROV-1. Nature of the assay: Antiproliferative activity against human IGROV1 cells after 48 hrs by sulforhodamine B assay. The settings on record: IGROV-1, 48 h; for TGI: read-out: pTGI (converted). The gist of the method:
(§1)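 Cells grown in RPMI 1640 with 5% FBS and 2 mM L-glutamine, plated at 5000–40,000 cells/well and preincubated 24 h at 37 °C, 5% CO2. Five drug concentrations (10-fold or ½-log dilutions from DMSO stocks) applied for 48 h. TCA-fixed (final 10% adherent, 16% suspension), SRB-stained, A515 read. Growth versus time-zero and control wells gave GI50, TGI, LC50.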
In general terms: Sulforhodamine B stains cellular protein and so reports cell mass.

In the next assay the test system is SK-MEL-2. The assay is described as follows: Antiproliferative activity against human SK-MEL-2 cells after 48 hrs by sulforhodamine B assay. The settings on record: SK-MEL-2, 48 h; for TGI: read-out: pTGI (converted). The gist of the method: as §1
A further assay concerns SR. Nature of the assay: Antiproliferative activity against human SR cells after 48 hrs by sulforhodamine B assay. The settings on record: for TGI: read-out: pTGI (converted). The gist of the method: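 Cells in RPMI 1640 with 5% FBS and 2 mM L-glutamine were seeded at 5000–40,000/well according to doubling time and preincubated 24 h at 37 °C in 5% CO2. Time-zero plates were TCA-fixed when drug was added. Five 10-fold or ½-log dilutions from DMSO stocks were added for 48 h. After SRB staining, A515 was read and GI50 derived from [(Ti−Tz)/(C−Tz)]×100 = 50.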

The subject of the next assay is BT-549. The assay is described as follows: Antiproliferative activity against human BT549 cells after 48 hrs by sulforhodamine B assay. The settings on record: BT-549, 48 h. In outline:
as §1

As usually defined, the GI50 is the concentration at which growth is held to half of that of the control. Higher therefore signals lower sensitivity of the cells. One may read the LC50 as the concentration lethal to half of the exposed cells or organisms. A lower LC50 goes with greater toxicity. For `O=C(CCCn1c(=O)c2sc3ncccc3c2n2nnc(-c3ccccc3)c12)NCCc1c[nH]cn1`, in the assay with IGROV-1, halving of growth (GI50) required 9.55 µM, the median lethal concentration (LC50) was 75.9 µM and the TGI is 27.5 µM. Moreover, in the assay on SK-MEL-2, the 50% growth inhibitory concentration (GI50) was 17.8 µM, the 50% lethal concentration (LC50) is 85.1 µM and the TGI is 38.9 µM. In the assay with SR, the GI50 is 2.51 µM, the LC50 (50% lethal concentration) was above 100 µM and the TGI is 6.17 µM.
Take `CN1CCN(CCCn2c(=O)c3sc4ncccc4c3n3nnc(-c4ccccc4)c23)CC1`: in the assay with IGROV-1, it took 5.89 µM to inhibit growth by half (GI50), the median lethal concentration (LC50) was 32.4 µM and the TGI was 13.8 µM. Besides, in the assay on SK-MEL-2, halving of growth (GI50) required 8.71 µM, the median lethal concentration (LC50) was 31.6 µM and the TGI is 16.6 µM. Moreover, in the assay on SR, the GI50 is 1.1 µM, the LC50 (50% lethal concentration) is 12 µM and the TGI was 2.57 µM.
With `O=C(CCCn1c(=O)c2sc3ccccc3c2n2nnc(-c3ccccc3)c12)NCCc1c[nH]cn1`, the GI50 in the assay on BT-549 was 17.4 µM. Further, the CC50 in the assay on BT-549 (read-out: pLC50 (the source's name) (converted)) was above 100 µM. The TGI with BT-549 (read-out: pTGI (converted)) is 41.7 µM.

Values taken from ChEMBL document CHEMBL2346608, “New annelated thieno[2,3-e][1,2,3]triazolo[1,5-a]pyrimidines, with potent anticancer activity, designed through VLAK protocol” (2013).
